This note sets out measurements from ChEMBL document CHEMBL1914345 (Bioorg Med Chem Lett, 2011).

Structures are written as SMILES.

Test [1] can be described thus: Inhibition of retinal rod CNGA1/CNGB1 expressed in Xenopus laevis oocytes assessed as blockade of cGMP-induced current at +50 mV holding potential by patch-clamp electrophysiology. The test is classed as cell-based. The conditions noted are these: oocyte; read-out: Kd(app). In short, it runs like this:
(§1)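 Heteromeric retinal CNGA1 plus CNGB1 channels expressed in Xenopus laevis oocytes. Currents activated by 2 mM cGMP and recorded at both +50 and -50 mV. Apparent Kd taken by fitting current amplitudes to a single-binding-site block equation.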

A short description of test [2]: Inhibition of retinal rod CNGA1/CNGB1 expressed in Xenopus laevis oocytes assessed as blockade of cGMP-induced current at -50 mV holding potential by patch-clamp electrophysiology. The conditions noted are these: oocyte; read-out: Kd(app). The test is classed as cell-based. The procedure, abridged: as §1
For test [3], the system named is Oocyte. Put plainly: Ratio of tetracaine Kd(app) to compound Kd(app) for retinal rod CNGA1/CNGB1 expressed in Xenopus laevis oocytes. It counts as cell-based.
The subject of test [4] is Oocyte. Briefly: Ratio of 2-(dimethylamino)ethyl 4-(octylamino)benzoate Kd(app) to compound Kd(app) for retinal rod CNGA1/CNGB1 expressed in Xenopus laevis oocytes. It counts as cell-based.
Test [5] in a line: Ratio of Kd(app) for sodium channel to Kd(app) for retinal rod CNGA1/CNGB1.

As for `CCCCCCCCNc1ccc(C(=O)OCCN(C)C)cc1Br`, the Kd came to 0.14 µM in test [1] and 0.24 µM in test [2]. The Ratio was 50 in the test with Oocyte [3] and 8 in the test with Oocyte [4].

With `CCCCCCCCNc1ccc(C(=O)OCCN(C)C)cc1`, the Kd in test [1] came out at 0.8 µM; in test [2], 1.72 µM.

Consider `CCCCCCCCNc1ccc(C(=O)OCCN(C)C)cc1Cl`, for which the Kd is 0.14 µM in test [1] and 0.38 µM in test [2]. The Ratio with Oocyte [3] amounted to 50; in the test on Oocyte [4], 8.

Regarding `CCCCCCCCNc1ccc(C(=O)OCCN(C)C)cc1F`, the results for the Kd in test [1] and in test [2] were 0.2 µM and 0.75 µM, respectively. The Ratio in the test with Oocyte [3] stood at 50; in the test with Oocyte [4], 8.

For `CCCCCCCCNc1ccc(C(=O)OCCN(C)C)cc1C`, the Kd in test [1] was 0.5 µM; in test [2], 1.41 µM.

Consider `CCCCNc1ccc(C(=O)OCCN(C)C)cc1Cl`, for which the values for the Kd in test [1] and in test [2] were 3 µM and 12.8 µM, respectively.

Turning to `CCCCCCCCNc1ccc(C(=O)OCCN(C)C)cc1OC`, the Kd in test [1] is 1.25 µM; in test [2], 3 µM.

For the compound `CCCCNc1ccc(C(=O)OCC[N+](C)(C)CCCNCCCN)cc1`, the Ratio in test [5] came out at 100.

In the case of `CCCCNc1ccc(C(=O)OCCN(C)C)cc1C`, the Kd in test [1] was found to be 7.8 µM; in test [2] it was 28.1 µM.

As to `CCCCCCCCNc1ccc(C(=O)OCCN(C)C)c(Cl)c1`, the Kd in test [1] was 0.1 µM; in test [2], 0.22 µM. For the same compound, the values for the Ratio in the test on Oocyte [3] and in the test with Oocyte [4] were 50 and 8, respectively.

Consider `CCCCNc1ccc(C(=O)OCCN(C)C)cc1[N+](=O)[O-]`, for which the Kd in test [1] came to 5.5 µM; in test [2], 19.6 µM.

Take `CCCCCCCCNc1ccc(C(=O)OCCN(C)C)cc1[N+](=O)[O-]`: the Kd in test [1] is 8 µM; in test [2], 12.6 µM.

On to `CCCCNc1ccc(C(=O)OCCN(C)C)cc1OC`, for which the values for the Kd in test [1] and in test [2] were 4.3 µM and 18.3 µM, respectively.
